Reference: ChEMBL document CHEMBL1122142, “Synthesis and antiinflammatory activity of hexahydrothiopyrano[4,3-c]pyrazoles and related analogues” (J Med Chem, 1982)

Tests used:
Mus musculus [1] = assay: The compound was evaluated for the mouse active Arthus (MAA) reaction activity expressed as inhibitory dose after ip administration; type: functional; details: read-out: ID50 (the source's name)
Summary of the method: (§1)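 CD-1 mice were sensitized ip with a 1:1 Freund's complete adjuvant emulsion containing BSA in saline, 5 weeks before challenge. Compound was suspended in 1% Na CMC in pyrogen-free saline and given as one ip or oral dose 1 h before skin challenge with BSA. Screening doses were 150 mg/kg ip and 300 mg/kg po, with some at 75 or 50 mg/kg ip. Lesions were excised 3.5 h after challenge and weighed against controls.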

Mus musculus [2] = assay: The compound was evaluated for the mouse active Arthus (MAA) reaction activity for an ip dose of 150 mg/kg in mouse; type: functional; details: route intraperitoneal; summary of the method: as §1
Cavia porcellus [3] = assay: Tested in delayed hypersensitivity skin reaction (DHSR) after subcutaneous administration, activity reported as percent inhibition of erythema/induration of lesion; 14/34; type: functional
Mus musculus [4] = organism: Mus musculus; assay: The compound was evaluated for the mouse active Arthus (MAA) reaction activity expressed as inhibitory dose.; type: functional; details: read-out: ID50 (the source's name); summary of the method: as §1
[5] = Therapeutic ratio was determined for intraperitoneal administration; type: ADME; details: ip; read-out: TR
Mus musculus [6] = assay: Inhibition of Mouse active Arthus (MAA) reaction activity was determined for peroral dose of 300 mg/kg in mouse; 21-30%; type: functional; details: route oral
[7] = Acute toxicity as LD50 value was determined in mice administered intraperitoneally; type: organism-based; details: mouse, in vivo, ip
[8] = Acute toxicity as LD50 value was determined in mice administered orally; type: organism-based; details: mouse, in vivo, po
Cavia porcellus [9] = assay: Tested in delayed hypersensitivity skin reaction (DHSR) after subcutaneous administration, activity reported as percent inhibition of erythema/induration of lesion; 18/50; type: functional
[10] = Therapeutic ratio was determined for peroral administration; details: po; read-out: TR
Mus musculus [11] = assay: Mouse active Arthus (MAA) reaction activity was determined for an ip dose of 150 mg/kg in mouse; type: functional; details: route intraperitoneal
Mus musculus [12] = assay: The compound was evaluated for the mouse active Arthus (MAA) reaction activity expressed as inhibitory dose after oral administration; type: functional; details: read-out: ID50 (the source's name); summary of the method: as §1
Mus musculus [13] = assay: Inhibition of Mouse Active Arthus reaction following 150 mg/Kg i.p.; 41-60% inhibition.; type: functional; details: for inhibition in vivo at 150 mg/kg: Mus musculus, ip
Cavia porcellus [14] = assay: Tested in delayed hypersensitivity skin reaction (DHSR) after subcutaneous administration, activity reported as percent inhibition of erythema/induration of lesion; 21/6; type: functional
Cavia porcellus [15] = assay: Tested in delayed hypersensitivity skin reaction (DHSR) after subcutaneous administration, activity reported as percent inhibition of erythema/induration of lesion; 2/0; type: functional
Mus musculus [16] = assay: Mouse active Arthus (MAA) reaction activity was determined for an ip dose of 150 mg/kg in mouse; 31-40%; type: functional; details: route intraperitoneal
Mus musculus [17] = assay: Inhibition of Mouse active Arthus (MAA) reaction activity was determined for an ip dose of 150 mg/kg in mouse; 21-30%; type: functional; details: route intraperitoneal
Cavia porcellus [18] = assay: Tested in delayed hypersensitivity skin reaction (DHSR) after subcutaneous administration, activity reported as percent inhibition of erythema/induration of lesion; 5/2; type: functional
Summary of the method: (§2)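 Male Hartley guinea pigs were sensitized with Mycobacterium tuberculosis in Freund's incomplete adjuvant, injected into each hind footpad and subcutaneously at the neck. After 3 weeks, 1.2 μg PPD was given intradermally. Compound in sesame oil was given sc, 3 animals per group, 30 min before and 5 h after PPD; screening dose 50 mg/kg.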

Cavia porcellus [19] = assay: Tested in delayed hypersensitivity skin reaction (DHSR) after subcutaneous administration, activity reported as percent inhibition of erythema/induration of lesion; 6/12; type: functional; summary of the method: as §2
Cavia porcellus [20] = assay: Tested in delayed hypersensitivity skin reaction (DHSR) after subcutaneous administration, activity reported as percent inhibition of erythema/induration of lesion; 19/23; type: functional
Mus musculus [21] = assay: The compound was evaluated for the mouse active Arthus (MAA) reaction activity for peroral screening dose of 150 mg/kg in mouse; type: functional; details: route oral
Mus musculus [22] = assay: The compound was evaluated for the mouse active Arthus (MAA) reaction activity for an ip screening dose of 75 mg/kg in mouse; type: functional; details: route intraperitoneal; summary of the method: as §1
Cavia porcellus [23] = assay: Tested in delayed hypersensitivity skin reaction (DHSR) after subcutaneous administration, activity reported as percent inhibition of erythema/induration of lesion; 22/51; type: functional
Cavia porcellus [24] = assay: Tested in delayed hypersensitivity skin reaction (DHSR) after subcutaneous administration, activity reported as percent inhibition of erythema/induration of lesion; 8/21; type: functional; summary of the method: as §2
Cavia porcellus [25] = assay: The compound was evaluated for the delayed hypersensitivity skin reaction (DHSR) activity after subcutaneous administration; 1/0
Cavia porcellus [26] = assay: Tested in delayed hypersensitivity skin reaction (DHSR) after subcutaneous administration, activity reported as percent inhibition of erythema/induration of lesion; 8/11; type: functional; summary of the method: as §2
Cavia porcellus [27] = assay: Tested in delayed hypersensitivity skin reaction (DHSR) after subcutaneous administration, activity reported as percent inhibition of erythema/induration of lesion; 4/22; type: functional; summary of the method: as §2
Cavia porcellus [28] = assay: Tested in delayed hypersensitivity skin reaction (DHSR) after subcutaneous administration, activity reported as percent inhibition of erythema/induration of lesion; 15/7; type: functional
Cavia porcellus [29] = assay: Tested in delayed hypersensitivity skin reaction (DHSR) after subcutaneous administration, activity reported as percent inhibition of erythema/induration of lesion; 9/30; type: functional; summary of the method: as §2

SMILES: COc1ccc(/C=C2\CSCC3C2=NN(CCCN2CCN(C)CC2)C3c2ccc(OC)cc2)cc1.O=C(O)/C=C\C(=O)O (configuration not stated)
- ED50 (Mus musculus [1]): 60 mg/kg
- inhibition in vivo at 150 mg/kg (Mus musculus [2]): > 60%
- Activity (Cavia porcellus [3]): 14

SMILES: COc1ccc(/C=C2\CS(=O)(=O)CC3C2=NN(CCCN2CCN(C)CC2)C3c2ccc(OC)cc2)cc1.O=C(O)/C=C\C(=O)O (configuration not stated)
- ED50 (Mus musculus [4]): 30 mg/kg
- selectivity ratio [5]: 9.6
- ED50 (Mus musculus [1]): 30 mg/kg
- inhibition in vivo at 300 mg/kg (Mus musculus [6]): 21%
- LD50 [7]: 280 mg/kg
- LD50 [8]: > 1200 mg/kg
- Activity (Cavia porcellus [9]): 18
- selectivity ratio [10]: > 5.1
- inhibition in vivo at 150 mg/kg (Mus musculus [11]): > 60%
- ED50 (Mus musculus [12]): 234 mg/kg

SMILES: CN1CCN(CCCN2N=C3/C(=C/c4ccccc4)CSCC3C2c2ccccc2)CC1.O=C(O)/C=C\C(=O)O (configuration not stated)
- Inhibition (Mus musculus [13]): 41%
- Inhibition (Cavia porcellus [14]): 21%

SMILES: CSc1ccc(/C=C2\CSCC3C2=NN(C(C)=O)C3c2ccc(SC)cc2)cc1 (configuration not stated)
- Activity (Cavia porcellus [15]): 2
- inhibition in vivo at 150 mg/kg (Mus musculus [16]): 31%

SMILES: CC(C)n1nc(-c2cccc(C(F)(F)F)c2)c2c1/C(=C/c1cccc(C(F)(F)F)c1)CS(=O)(=O)C2
- inhibition in vivo at 150 mg/kg (Mus musculus [17]): 21%
- Activity (Cavia porcellus [18]): 5

SMILES: CCCCN1N=C2/C(=C/c3cccnc3)CSCC2C1c1cccnc1 (configuration not stated)
- Activity (Cavia porcellus [19]): 6
- inhibition in vivo at 150 mg/kg (Mus musculus [2]): < 20%

SMILES: Cc1ccc(/C=C2\CS(=O)(=O)Cc3c(-c4ccc(C)cc4)nn(CC(F)(F)F)c32)cc1
- Activity (Cavia porcellus [20]): 19
- inhibition in vivo at 150 mg/kg (Mus musculus [21]): < 20%
- inhibition in vivo at 75 mg/kg (Mus musculus [22]): > 60%

SMILES: CN1CCN(CCCN2N=C3/C(=C/c4ccccc4)COCC3C2c2ccccc2)CC1 (configuration not stated)
- Activity (Cavia porcellus [23]): 22

SMILES: CC(=O)N1N=C2/C(=C/c3ccccc3)CS(=O)(=O)CC2C1c1ccccc1 (configuration not stated)
- inhibition in vivo at 150 mg/kg (Mus musculus [13]): 41%
- Activity (Cavia porcellus [24]): 8

SMILES: CCCN1N=C2/C(=C/c3ccccc3)CSCC2C1c1ccccc1 (configuration not stated)
- inhibition in vivo at 150 mg/kg (Mus musculus [17]): 21%
- Activity (Cavia porcellus [25]): 1

SMILES: CCCN1N=C2/C(=C/c3cccc(C(F)(F)F)c3)CS(=O)(=O)CC2C1c1cccc(C(F)(F)F)c1 (configuration not stated)
- inhibition in vivo at 150 mg/kg (Mus musculus [13]): 41%
- Activity (Cavia porcellus [26]): 8

SMILES: CC(C)N1N=C2/C(=C/c3cccc(C(F)(F)F)c3)CS(=O)(=O)CC2C1c1cccc(C(F)(F)F)c1 (configuration not stated)
- inhibition in vivo at 150 mg/kg (Mus musculus [16]): 31%
- Activity (Cavia porcellus [27]): 4

SMILES: Cc1ccc(/C=C2\CS(=O)(=O)CC3C2=NN(CC2CC2)C3c2ccc(C)cc2)cc1 (configuration not stated)
- inhibition in vivo at 150 mg/kg (Mus musculus [21]): < 20%
- Activity (Cavia porcellus [28]): 15

SMILES: CCCN1N=C2/C(=C/c3ccccc3)COCC2C1c1ccccc1 (configuration not stated)
- inhibition in vivo at 150 mg/kg (Mus musculus [17]): 21%
- Activity (Cavia porcellus [29]): 9
